ChEMBL document CHEMBL1153925, “Synthesis, characterization and biological activity of ring-substituted 6-benzylamino-9-tetrahydropyran-2-yl and 9-tetrahydrofuran-2-ylpurine derivatives” (Bioorg Med Chem, 2009)
Active and inactive are the calls of the source. No cut-off for these calls is given here.

test system: Nicotiana tabacum; experiment: Cytokinin activity in tobacco callus assessed as stimulation of callus growth relative to 6-benzylaminopurine; assay type: functional, organism-based
In short: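 Compounds dissolved in DMSO, diluted with water to 5 × 10^-2 M stock, then diluted in medium to 10^-8 to 10^-4 M. Final DMSO ≤0.2%; solvent control 0.2% DMSO. Readout was cytokinin-dependent tobacco callus growth. Activity is expressed relative to 10^-6 M BAP (=100%) at each compound's optimal concentration. Five replicates per concentration; whole test run at least twice.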

Row | Structure (SMILES) | Activity
1 | COc1ccc(CNc2ncnc3c2ncn3C2CCCCO2)cc1OC (centres undefined) | inactive
2 | COc1cc(CNc2ncnc3c2ncn3C2CCCCO2)cc(OC)c1 (centres undefined) | inactive
3 | COc1ccc(CNc2ncnc3c2ncn3C2CCCCO2)c(OC)c1OC (centres undefined) | inactive
4 | COc1ccc(CNc2ncnc3c2ncn3C2CCCCO2)c(OC)c1 (centres undefined) | inactive
